Values after ≈ are worked out from the molar mass of the structure shown. Active and inactive are the calls of the source. The rule behind the calls is not given here.
Legend:
Staphylococcus aureus [1] = assay: Antibacterial activity against Staphylococcus aureus infected in mouse assessed as protection against bacterial infection at 25 mg/kg, ip administered as single dose measured 1 hr postinjection; format: functional; conditions: route intraperitoneal
[2] = Inhibition of mammalian DNA polymerase […] delta
[3] = (§1) Inhibition of Streptococcus pyogenes DNA polymerase 3
Outline: (§2)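 S. pyogenes DNA polymerase III holoenzyme system reconstituted in 96- or 384-well format; inhibition read as prevention of duplex DNA formation, detected by fluorescence.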

Staphylococcus aureus [4] = assay: Antibacterial activity against Staphylococcus aureus ATCC 29213 by broth microdilution assay in presence of 50% human serum; format: functional
Streptococcus pneumoniae = assay: Antibacterial activity against Streptococcus pneumoniae ATCC 49619 by broth microdilution assay; format: functional
Staphylococcus aureus [5] = assay: Antibacterial activity against Staphylococcus aureus ATCC 29213 by broth microdilution assay; format: functional
Streptococcus pyogenes = assay: as §1; outline: as §2

Compound	IC50 [2]	IC50 [3]	MIC (Staphylococcus aureus [4])	also measured
COc1ccc2nc(Nc3nc(O)c4ccc(C)cc4n3)nc(C)c2c1	2000 nM	3700 nM	1 µg/mL	Activity (Staphylococcus aureus [1]): 50%
COc1ccc2nc(Nc3nc(O)c4ccc(N)cc4n3)nc(C)c2c1	4900 nM	4700 nM	1 µg/mL	
COc1ccc2c(C)nc(Nc3nc(O)c4ccccc4n3)nc2c1		70000 nM		MIC (Streptococcus pneumoniae): 32 µg/mL (≈ 96 µM); MIC (Staphylococcus aureus [5]): 32 µg/mL (≈ 96 µM)
COc1cc2nc(N(C)c3nc(OC)c4ccccc4n3)nc(C)c2cc1OC				Activity (Streptococcus pyogenes): inactive
COc1ccc2nc(Nc3nc(O)c4c(C)cccc4n3)nc(C)c2c1	1200 nM	700 nM	2 µg/mL	
COc1ccc2nc(Nc3nc(O)c4c(Cl)cccc4n3)nc(C)c2c1	900 nM	560 nM	1 µg/mL	
COc1ccc2nc(Nc3nc(O)c4ccc(NC(C)=O)cc4n3)nc(C)c2c1	5000 nM	5500 nM		
Cc1cc2nc(Nc3nc(O)c4ccccc4n3)nc(C)c2cc1C		27100 nM		MIC (Streptococcus pneumoniae): 1 µg/mL (≈ 3.02 µM); MIC (Staphylococcus aureus [5]): > 64 µg/mL
COc1ccc2nc(Nc3nc(O)c4ccc([N+](=O)[O-])cc4n3)nc(C)c2c1	400 nM	> 100000 nM	64 µg/mL	
COc1ccc2nc(Nc3nc(O)c4ccc(Cl)cc4n3)nc(C)c2c1		> 100000 nM		Activity [2]: inactive; Activity (Staphylococcus aureus [4]): inactive
COc1ccc2nc(Nc3nc(O)c4ccccc4n3)nc(C)c2c1		4800 nM		MIC (Streptococcus pneumoniae): 0.25 µg/mL (≈ 0.75 µM); MIC (Staphylococcus aureus [5]): 0.5 µg/mL (≈ 1.5 µM)
COc1ccc2nc(Nc3nc(O)c4ccc(F)cc4n3)nc(C)c2c1	1900 nM	77800 nM	64 µg/mL	
COc1cc2nc(Nc3nc(O)c4ccccc4n3)nc(C)c2cc1OC		2000 nM		MIC (Streptococcus pneumoniae): 1 µg/mL (≈ 2.75 µM); MIC (Staphylococcus aureus [5]): 4 µg/mL (≈ 11 µM)
COc1cc2nc(Nc3nc(OC)c4ccccc4n3)nc(C)c2cc1OC				Activity (Streptococcus pyogenes): inactive
COc1ccc2nc(Nc3nc(O)c4cc(C)ccc4n3)nc(C)c2c1	1700 nM	2800 nM	2 µg/mL	
COc1ccc2c(O)nc(Nc3nc(C)c4cc(OC)ccc4n3)nc2c1	1800 nM	3800 nM	2 µg/mL	
COc1cccc2c(C)nc(Nc3nc(O)c4ccccc4n3)nc12		3100 nM		MIC (Streptococcus pneumoniae): 0.25 µg/mL (≈ 0.75 µM); MIC (Staphylococcus aureus [5]): 0.5 µg/mL (≈ 1.5 µM)
COc1ccc2nc(Nc3nc(O)c4cc([N+](=O)[O-])ccc4n3)nc(C)c2c1	14900 nM	8700 nM		
COc1ccc2nc(Nc3nc(O)c4cccc(OC)c4n3)nc(C)c2c1		> 100000 nM	2 µg/mL	Activity [2]: inactive
COc1ccc2nc(Nc3nc(O)c4ccc(N(C)C)cc4n3)nc(C)c2c1	400 nM	400 nM	2 µg/mL	
CCNc1ccc2c(O)nc(Nc3nc(C)c4cc(OC)ccc4n3)nc2c1	400 nM	400 nM	1 µg/mL	
Cc1ccc2nc(Nc3nc(O)c4ccccc4n3)nc(C)c2c1		209000 nM		MIC (Streptococcus pneumoniae): 16 µg/mL (≈ 50.4 µM); MIC (Staphylococcus aureus [5]): 32 µg/mL (≈ 101 µM)
CNc1ccc2c(O)nc(Nc3nc(C)c4cc(OC)ccc4n3)nc2c1	200 nM	500 nM	1 µg/mL	
COc1ccc2nc(Nc3nc(O)c4c(OC)cccc4n3)nc(C)c2c1	1000 nM	600 nM	2 µg/mL	
